Most compounds without a hit are left out; they make up all but 4.9% or so of the library.
NPY-Y2 PAM-ag: potentiates or activates human NPY-Y2 receptor; P49146; cells expressing NPY-Y2, potentiator/agonist read-out; activation, % at 3.6 µM; 0.45% of 220,000 active; AID 1359; in the data active = activation above about 27%;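 note: cells stimulated with NPY near EC25 plus isoproterenol at EC100; 0% = vehicle plus submaximal agonist and 100% = vehicle plus saturating agonist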
Target sequence (P49146 whole entry, looked up): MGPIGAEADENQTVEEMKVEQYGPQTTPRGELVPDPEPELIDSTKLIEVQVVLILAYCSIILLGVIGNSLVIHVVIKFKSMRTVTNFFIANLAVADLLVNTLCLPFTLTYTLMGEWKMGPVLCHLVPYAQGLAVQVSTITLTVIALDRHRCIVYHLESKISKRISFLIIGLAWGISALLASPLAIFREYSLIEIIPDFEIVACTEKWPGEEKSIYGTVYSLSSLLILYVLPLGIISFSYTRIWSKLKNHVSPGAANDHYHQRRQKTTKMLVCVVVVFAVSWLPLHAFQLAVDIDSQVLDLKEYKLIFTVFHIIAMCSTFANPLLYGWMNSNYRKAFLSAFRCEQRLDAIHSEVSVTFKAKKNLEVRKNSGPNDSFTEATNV
NPY-Y1 antag: antagonists of human neuropeptide Y receptor Y1. P25929. HEK293-CNG Y1 cells, membrane potential fluorescence; NPY at EC95, then isoproterenol. inhibition, % at 3.6 µM. 1% of 200,000 active. AID 1040;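 active = inhibition above the campaign mean inhibition of all tested compounds plus 3 SD, cut at about 20% in these data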;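 note: 0% = DMSO wells given NPY plus isoproterenol and 100% = isoproterenol alone without NPY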
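Assay system: HEK293 cells with Y1 receptor plus CNG channel | Probe or stimulus: NPY (25 nM), isoproterenol (1 µM), Ro 20-1724 (25 µM) | Timing: Compound incubation 1 h at room temperature, readout 45 min post-stimulation | Measured by: Membrane-potential fluorescent dye readout | Benchmarks: High control isoproterenol alone, low control NPY with isoproterenol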
RAM network inh: blocks the yeast RAM network; AID 868; S. cerevisiae dse1pr::URA3 reporter, 5-FOA growth OD615, 2 d; analog-sensitive cbk1-as2 kinase mutant strain; 1.8% of 190,000 active; inhibition, % at 50 µM;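 active = inhibition above a set limit, 3 SD over mean compound inhibition, cut at about 8.4% in these data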;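 note: 0% = DMSO-only wells with no growth and 100% = 10 µM 1-NA-PP1 full growth; inhibition rescues growth on 5-FOA so higher OD means more RAM inhibition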
NPY Y2 blocker: blocks the human neuropeptide Y Y2 receptor | NPY-Y2 expressing cells, antagonist mode | AID 793 | P49146 | inhibition, % at 2.7 µM | 0.99% of 140,000 active; in the data active = inhibition above about 17%;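 note: 0% = vehicle with agonist challenge and 100% = reference antagonist with challenge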
NPY-Y1 PAM-ag: potentiators or agonists of human neuropeptide Y receptor Y1 | P25929 | activation, % at 3.6 µM | 0.37% of 220,000 active | NPY-Y1 expressing cells, potentiator/agonist activation; in the data active = activation above about 33%, passing the limit was not always enough;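 note: cells stimulated with NPY at EC10 then isoproterenol at EC100; 0% = low agonist plus stimulus and 100% = saturating agonist plus stimulus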
WT yeast gro inh: growth inhibition of WT yeast, mitochondrial fusion screen | mitochondrial fusion phenotypic screen, WT strain | inhibition, % at 10 µM | 2.1% of 190,000 active | AID 1362; in the data active = inhibition above about 58%; tested in S. cerevisiae
* hit, by the source's call; x = no result given.

SMILES | NPY-Y2 PAM-ag | NPY-Y1 antag | RAM network inh | NPY Y2 blocker | NPY-Y1 PAM-ag | WT yeast gro inh
CCOc1ccc2nc(SCC(=O)c3cccs3)sc2c1 | -15 | 12 | 1 | 3 | -49 | 12
Cc1cc([N+](=O)[O-])ccc1NCc1cccc2ccccc12 | -29 | -2 | x | 3 | -3 | x
CSCCC(NC(=O)c1ccc(Cl)cc1)C(=O)OCC(=O)Nc1cc(Cl)ccc1C#N (configuration not stated) | 2 | 0 | 8.7* | 1 | 5 | -1
CCCCC(=O)c1c(O)c2ccccc2oc1=O | 4 | 3 | -1 | 3 | -14 | -12
COc1cccc(-n2nnnc2SCC(=O)Nc2ccc(C(C)=O)cc2)c1 | 3 | -5 | 0 | -2 | 12 | -13
CSc1cccc(NC(=S)N(Cc2ccc(C)cc2)Cc2cccnc2)c1 | 6 | 14 | 4 | x | 4 | 67*
O=C(/C=C/c1ccc(-c2cccc([N+](=O)[O-])c2)o1)N1CCOCC1 | -2 | x | x | x | 26 | x
O=S(=O)(NC1CCCC1)c1ccc(S(=O)(=O)N(Cc2cccs2)CC2CCCO2)cc1 (configuration not stated) | 17 | -5 | 9.6* | 1 | 20 | -3
CCOC(=O)C(C)Sc1nc2c(c(=O)[nH]c(=O)n2C)n1CCc1ccccc1 (configuration not stated) | -3 | -1 | -1 | 2 | -14 | 15
Cc1ccc(S(=O)(=O)NC(C(=O)O)c2ccccc2)cc1 (configuration not stated) | 7 | 4 | 2 | x | 15 | -15
COc1ccc(Cn2cnc3c(N)c(C)c(C)cc32)cc1 | 13 | 6 | 0 | x | 1 | -12
C=CCC1(Cl)C(=O)C(Cl)=C(N2CCN(C)CC2)C1(OC)OC (configuration not stated) | -17 | x | x | x | -6 | x
Cn1c(CCNC(=O)c2ccc(Cl)c(Cl)c2)nnc1SCc1ccc(Cl)c(Cl)c1 | -10 | 3 | 8.8* | 6 | -28 | 14
Cc1ccc(C)c(NC(=S)N(Cc2ccco2)C(C)c2cccs2)c1 (configuration not stated) | -3 | 2 | 6 | x | 10 | 69*
Cc1cc(C(=O)N2CCN(C/C=C/c3ccccc3)CC2)cs1 | -8 | 3 | 1 | 3 | -29 | 11
CCOC(=O)c1ccc(NC(=O)NCc2ccccc2)cc1 | 16 | -4 | 2 | x | 26 | 11
CCc1cccc(CC)c1NC(=O)/C(C#N)=C/c1ccccc1C(F)(F)F | 0 | 4 | 3 | 10 | -23 | 68*
Cc1cccc(-n2ncc3c(N4CC(C)CC(C)C4)ncnc32)c1 (configuration not stated) | -15 | 5 | 5 | 3 | -18 | 78*
COc1ccc(CCN2C(=O)C3C4CC(C5C(C(N)=O)=NOC45)C3C2=O)cc1OC (configuration not stated) | -3 | -2 | 1 | 2 | 12 | -3
C(=N\n1cnc2ccccc21)/c1cccnc1 | -6 | 0 | 0 | 0 | -1 | -8
N=c1n(CCN2CCCCC2)c2ccccc2n1CC(O)COc1ccccc1 (configuration not stated) | -28 | 49* | 0 | 60* | -75 | -21
Cc1cc(C)cc(NC(=O)c2snc3c(=O)[nH]cnc23)c1 | -2 | -2 | 1 | 2 | -5 | -5
COC(=O)CCCCC1SCC(NC(=O)c2ccccc2)C1=O (configuration not stated) | -7 | -5 | 2 | x | 6 | 16
CC1CC(C)CN(c2ncnc3c2cnn3Cc2ccc(Cl)cc2)C1 (configuration not stated) | 3 | -2 | 2 | 4 | -13 | 76*
O=S(=O)(Nc1ccc(-c2nc3cccnc3s2)cc1)c1cc(F)ccc1F | -7 | x | x | x | 10 | x
SMILES | NPY-Y2 PAM-ag | NPY-Y1 antag | RAM network inh | NPY Y2 blocker | NPY-Y1 PAM-ag | WT yeast gro inh
O=C(Cc1cccs1)Nn1c(Cc2cccs2)nc2ccccc2c1=O | 4 | -2 | 3 | 15 | 17 | -5
O=C(c1cccc(Br)c1)c1conc1C(=O)c1ccco1 | -3 | 3 | 1 | -1 | 9 | 67*
COc1ccc(OCC(O)Cn2c(=N)n(CCN3CCOCC3)c3ccccc32)cc1 (configuration not stated) | -4 | 9 | 0 | 2 | -3 | 3
Cc1cc(Cl)ccc1Oc1ncc(CN2CCN(c3ccccc3)CC2)s1 | -4 | 6 | 0 | 9 | -35 | 64*
N/C(Cc1ccccc1)=N\OC(=O)c1cccc2ccccc12 | -7 | 7 | 0 | 5 | -10 | 81*
COCCCNC(=O)Cn1cc2c(n1)CCC(C)C2 (configuration not stated) | 12 | 6 | 0 | 0 | 11 | 0
Nc1nnc(-c2ccccc2Cl)s1 | 18 | 4 | 3 | 0 | -8 | -11
Cc1cc(C(F)(F)F)c(C#N)c(Sc2ccccc2)n1 | -7 | 1 | 10.0* | 0 | -8 | 4
O=C(O)c1cccc(-n2nnnc2SCc2ccccn2)c1 | 9 | 0 | 0 | 1 | -4 | -5
O=C(c1cc(-c2ccc(Cl)cc2)n(-c2cc(Cl)ccc2Cl)n1)N1CCOCC1 | -1 | -1 | 6 | 0 | 12 | 43
COc1cccc(-c2nc(CSCC(=O)N3CCc4ccccc43)c(C)o2)c1 | -7 | 2 | 8.8* | 3 | -7 | -14
N/C(Cc1ccc([N+](=O)[O-])cc1)=N\OC(=O)c1ccccc1Br | 12 | 0 | -1 | 5 | -2 | -37
O=C(CC1CCCCC1)c1c(O)c2ccccc2oc1=O | -12 | 3 | 9.6* | 7 | -11 | 39
CCC1(c2ccccc2)NC(=S)N(c2ccc(C)c(C)c2)N1 (configuration not stated) | 1 | -1 | 5 | x | 11 | 69*
O=[N+]([O-])c1ccc(N2CCC(=NOCc3ccc(Cl)cc3)CC2)cc1 | -5 | 13 | 11* | 15 | 25 | 21
Cc1cccc(N2CCN(C(=O)c3cc4n(n3)C(C(F)(F)F)CC(c3ccco3)N4)CC2)c1C (configuration not stated) | 5 | 1 | 5 | 2 | 12 | 61*
COCC(C)NC(=S)NCCc1ccc(Cl)cc1Cl (configuration not stated) | -1 | -2 | 0 | x | 17 | 61*
Cc1cc2ncn(/N=C/c3ccc(-c4ccccc4)o3)c2cc1C | -12 | 8 | 9.5* | 4 | -31 | -12
CN(c1ccccc1)S(=O)(=O)c1cccc(NS(=O)(=O)c2ccc(/C=C/C(=O)O)cc2)c1 | 1 | 2 | 5 | x | 4 | 1
CCOC(=O)CCc1c(C)nc(SCCCn2c(=O)[nH]c3ccccc32)c(C#N)c1C | -14 | 8 | 9.4* | 4 | -22 | -11
CCOc1ccc2nc(SCC(=O)c3ccc(Cl)s3)sc2c1 | -45 | 19 | 9.8* | 5 | -31 | 5
CC1CCN(CCCOc2ccc(OCc3ccccc3)cc2)CC1 | -11 | 24* | 1 | 22* | -42 | 63
Cc1ccc(OCc2nc3c4c(ncn3n2)-c2ccccc2CC42CCCC2)cc1 | 4 | 0 | 10* | -2 | 5 | -5
